KCNK9 inh = inhibitors of human KCNK9 two-pore domain potassium channel; HEK293 KCNK9, FluxOR thallium flux fluorescence; active compounds read low; Q9NPC2; 310,000 tested, 1.2% active; B-score at 10 µM;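 active = ratio B-score over 3 SD below the library mean, with starting fluorescence within 5 SD of its mean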;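 also: negative B-score means less thallium flux so channel inhibition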
hERG rescue = compounds protecting human hERG from proarrhythmic drug block | AID 1511 | activation (rescue from dofetilide block), less the hit threshold, % at 10 µM | CHO-hERG, FluxOR thallium flux, dofetilide IC70 present | 310,000 tested, 0.51% active | Q12809;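 active = activation above the mean of controls blocked by dofetilide plus 5 SD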;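 also: thallium influx through hERG after potassium depolarization seen as dye fluorescence rise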
KCNQ1 pot = potentiates or activates the human KCNQ1 potassium channel | P51787 | CHO-K1 KCNQ1, thallium flux FluxOR fluorescence; active compounds read high | B-score at 10 µM | 310,000 tested, 0.35% active | AID 2648;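 active = fluorescence ratio B-score, a plate-corrected score, at least three library SD, with initial intensity B-score within 5 SD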
Target sequence (P51787 whole entry, looked up): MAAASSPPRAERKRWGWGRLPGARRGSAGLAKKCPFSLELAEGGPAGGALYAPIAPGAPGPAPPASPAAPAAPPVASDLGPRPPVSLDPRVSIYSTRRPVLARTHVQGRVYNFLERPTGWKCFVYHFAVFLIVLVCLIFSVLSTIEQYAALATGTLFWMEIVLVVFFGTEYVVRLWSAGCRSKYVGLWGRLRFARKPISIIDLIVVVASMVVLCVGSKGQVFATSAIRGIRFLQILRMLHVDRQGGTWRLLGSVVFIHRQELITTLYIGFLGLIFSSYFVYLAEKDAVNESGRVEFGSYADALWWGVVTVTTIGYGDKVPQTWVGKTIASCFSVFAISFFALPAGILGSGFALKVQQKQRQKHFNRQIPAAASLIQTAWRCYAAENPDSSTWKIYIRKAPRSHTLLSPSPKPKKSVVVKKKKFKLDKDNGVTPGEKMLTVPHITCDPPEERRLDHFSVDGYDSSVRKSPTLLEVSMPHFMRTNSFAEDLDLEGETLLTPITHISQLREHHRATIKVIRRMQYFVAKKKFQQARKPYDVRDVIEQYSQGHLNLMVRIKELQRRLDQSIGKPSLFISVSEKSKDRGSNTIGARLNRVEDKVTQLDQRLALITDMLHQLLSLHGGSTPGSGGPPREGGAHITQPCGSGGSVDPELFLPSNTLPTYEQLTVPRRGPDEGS
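System: CHO-K1 cells stably expressing KCNQ1 / Medium: assay buffer for compound exposure, DMSO matched across wells / Reagent: thallium- and potassium-containing depolarizing buffer / Compound: one concentration, matched DMSO / Incubation: 20 min compound pretreatment at room temperature / Measured by: kinetic FluxOR fluorescence, 10 s baseline plus 110 s post-stimulus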
KCNQ1 block = inhibitors of human KCNQ1 potassium channel | P51787 | CHO-K1 KCNQ1, FluxOR thallium flux fluorescence; active compounds read high | B-score at 10 µM | 310,000 tested, 1.3% active | AID 2642;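 active = compounds whose thallium flux B-score, printed positive for inhibition, exceeds three library SD while starting fluorescence stays within three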;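 also: channel opened by potassium depolarization with thallium stimulus after 20 min compound exposure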
KCNK3 block = human KCNK3 channel inhibition, primary screen; O14649; CHO-KCNK3 thallium flux, FluxOR fluorescence; active compounds read low; B-score at 10 µM; 340,000 tested, 0.84% active;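 active = B-score under library mean minus 4 SD, starting fluorescence ratio at most library mean plus 5 SD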;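 also: more negative B-score means stronger inhibition of thallium flux through KCNK3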
Kir21 block = inhibitors of mouse Kir2.1 inward-rectifier potassium channel; P35561; HEK293-Kir2.1, FluxOR thallium flux fluorescence; active compounds read low; 310,000 tested, 0.85% active; B-score at 10 µM;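 active = fluorescence ratio B-score at or below minus 3 SD of library scores, with starting-brightness B-score within 2 SD, cut at about -4.2 in these data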;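 also: channel flux triggered by added potassium and thallium sulfate stimulus; B-score of peak minus minimum fluorescence over baseline after thallium stimulus; more negative B-score means stronger Kir2.1 block with less thallium influx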
KCNK3 inh conf = confirmation of human KCNK3 two-pore domain potassium channel inhibitors; shares compounds with KCNK3 block; CHO-KCNK3 thallium flux, FluxOR fluorescence; 0% buffer, 100% carvedilol maximal block; ratio percent of control, % at 10 µM; 2,400 tested, 99% active; AID 651638;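 active = ratio percent of control, averaged over triplicates, above buffer control mean plus 5 SD, cut at about 64% in these data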;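 also: ratio is the fluorescence rise from min to max over baseline after thallium stimulus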
KCNK3 uninduced = KCNK3 inhibitor counter-screen hit in non-induced cells. 2,400 tested, 40% active. shares compounds with KCNK3 block. non-induced KCNK3 parental cells, FluxOR thallium flux; active compounds read low. thallium flux ratio (lower = more inhibition) at 10 µM;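 active = thallium flux ratio, averaged over three wells, more than 5 SD below the buffer control mean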;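 also: host cells are CHO cells without KCNK3 induction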
Each line names hits and unclear results; the compound was inactive in the other large screens (follow-up assays come after a bar, where shown). Only some compounds are listed: those with a hit (about 3.8% of all), similar ones and a draw of the others.

CCOC(=O)c1sc(NC(=O)CSc2nnc(-c3ccco3)n2CC)c(C(=O)OCC)c1C	KCNK3 block -11.8 | KCNK3 inh conf 98.3 | KCNK3 uninduced inactive
CCc1cccc(NC(=O)c2cccc3c2C(=O)N(C2CCCCC2)C3)c1	KCNK3 block -8.7 | KCNK3 inh conf 78 | KCNK3 uninduced inactive
CCN(CC)S(=O)(=O)c1ccc(N2CCOCC2)c(NC(=O)c2ccccc2)c1	none
COc1ccc(C(CNC(=O)COc2ccc(Cl)c(C)c2)N2CCCCC2)cc1 (centres undefined)	none
COc1ccc(CCN(Cc2nc3ccccc3c(=O)[nH]2)C(=O)c2ccco2)cc1	none
CCc1ccc(N2C(=O)C(Cl)=C(N3CCCCCC3)C2=O)cc1	KCNK9 inh -7.1 | KCNK3 inh conf 117 | KCNK3 uninduced 0.15
N#C/C(=N\Nc1cccc(C(F)(F)F)c1)C(=O)c1csc(-c2cccnc2)n1	KCNQ1 block 7, KCNK3 block -9.43 | KCNK3 inh conf 100.7 | KCNK3 uninduced 0.13
COc1ccccc1N1CCN(S(=O)(=O)CCNC(=O)CC2CCCCC2)CC1	none
O=C(NC1CCN(Cc2ccccc2)CC1)c1ccccc1OCc1ccccc1Cl	KCNK9 inh -7.83, KCNK3 block -11.5, Kir21 block -6.68 | KCNK3 inh conf 98.7 | KCNK3 uninduced inactive
CCOC(=O)Cn1nc(NC(=O)COc2ccc(F)cc2)cc1C	none
Cc1ccc(CCC2C3=C(CCCC3=O)OC3=C2C(=O)CCC3)cc1	none
Cc1ccc(Oc2ncnc(N)c2[N+](=O)[O-])cc1C	none
Cc1ccc(OCCOC(=O)c2c(-c3ccccc3)noc2C)cc1	KCNK9 inh -6.74, KCNK3 block -8.8 | KCNK3 inh conf 101.0 | KCNK3 uninduced inactive
C=CCn1c(-c2ccccc2)cc(SC)c(C#N)c1=O	KCNK3 block -9.45 | KCNK3 inh conf 83.7 | KCNK3 uninduced inactive
O=C1N(Cc2cccc(Cl)c2)C[C@@H]2C[C@@H](c3ccco3)N3CCC[C@@]123	KCNK3 block -9.24 | KCNK3 inh conf 88.3 | KCNK3 uninduced inactive
CCN(Cc1ccccc1)C(=O)CN1C(=O)COc2ccc(S(=O)(=O)N3CCCCCC3)cc21	none
CCOP(=O)(OCC)c1nc(-c2ccc(Br)cc2)oc1N1CCCCC1	KCNK3 block -10.2 | KCNK3 inh conf 101.7 | KCNK3 uninduced inactive
COCC1CCN(C(=O)CC2C(=O)NCCN2Cc2cccc(Oc3ccccc3)c2)CC1 (centres undefined)	none
CCOc1ccc(-c2c(=O)n(OCc3nc4ccccc4[nH]3)c3ccccc3[n+]2[O-])cc1	none
Cc1nn2c(-c3cccc(NC(=O)c4ccco4)c3)nnc2c2ccccc12	KCNK3 block -14 | KCNK3 inh conf 106 | KCNK3 uninduced inactive
O=C(Nc1ccc2nc(SCc3ccc(Cl)cc3)sc2c1)c1ccccc1C(=O)N1CCOCC1	KCNQ1 block 6, KCNK3 block -8.74 | KCNK3 inh conf 97.0 | KCNK3 uninduced inactive
c1ccc2c(c1)ncn2-c1ncnc2sc3c(c12)CCCC3	none
Cc1cc(NC(=O)c2cc3ccccc3o2)ccc1NC(=O)c1ccccc1	KCNK3 block -10 | KCNK3 inh conf inactive | KCNK3 uninduced inactive
COc1ccc(-c2cc(=O)oc3c(O)c(O)ccc23)cc1	none
NCCCC[C@@H](C(=O)N1CCNCC1)n1cc(CCC(=O)O)nn1	none
COc1ccc(CCN(Cc2cc3cc(C)cc(C)c3nc2Cl)C(=O)C2CC2)cc1	KCNK3 block -10.8 | KCNK3 inh conf 98.3 | KCNK3 uninduced inactive
COc1ccccc1C(=O)NCc1n[nH]c(=S)n1Cc1ccccc1	none
Cn1ncc(Cl)c1C(=O)N1CCN(S(=O)(=O)c2ccc(Cl)s2)CC1	none
CCN(CC)CCNC(=O)CCc1c(C)nc2c(c(C)nn2-c2ccc(C)c(C)c2)c1C	none
O=C(CN(c1ccccc1)S(=O)(=O)c1ccccc1)Nc1ccc(F)cc1	none
CSc1nc(N2CCN(Cc3ccc4c(c3)OCO4)CC2)c2ccccc2n1	KCNK3 block -13 | KCNK3 inh conf 112 | KCNK3 uninduced inactive
Cc1cc(C(=O)CN2C(=O)c3cccc(N)c3C2=O)c(C)n1Cc1cccs1	KCNK3 block -10.9 | KCNK3 inh conf 121.3 | KCNK3 uninduced inactive
CC(C)CCNC(=O)[C@H](Cc1ccccc1)N1Cc2ccccc2C1=O	none
COc1ccc(-c2c(NC(=O)c3ccco3)oc3ccccc3c2=O)cc1OC	none
COc1ccccc1N(C(=O)CNC(=O)c1ccco1)C(C(=O)NCC1CCCO1)c1ccccc1 (centres undefined)	none
COc1cc([N+](=O)[O-])c(C(=O)N2CCOCC2)c([N+](=O)[O-])c1	none
CCOC(=O)/C(N=Nc1c(C)n(C)n(-c2ccccc2)c1=O)=C(/O)c1ccccc1	KCNK3 block -8.9 | KCNK3 inh conf 109 | KCNK3 uninduced inactive
CCCCn1c(N)c(N(CC)C(=O)c2ccc(C#N)cc2)c(=O)[nH]c1=O	none
Cc1cccc(/C(N)=N/OC(=O)c2cccc3ccccc23)c1	KCNK3 block -9.3 | KCNK3 inh conf 92 | KCNK3 uninduced inactive
CC1CCCC/C1=N/Nc1ccc([N+](=O)[O-])cc1[N+](=O)[O-] (centres undefined)	none
CC(C)[C@H](NC(=O)[C@@H]1Cc2c([nH]c3ccccc23)C2c3ccccc3C(=O)N21)C(=O)N1CCC[C@@H]1C(=O)O (some centres undefined)	none
CC(=O)c1ccc(N2CCN(S(=O)(=O)c3cn(C)c(C)n3)CC2)cc1	none
Cc1sc2ncnc(N3CCN(S(=O)(=O)c4ccc(Br)cc4)CC3)c2c1C	KCNK3 block -12.2 | KCNK3 inh conf 115.7 | KCNK3 uninduced 0.149
O=C(N/N=C/c1ccccc1)c1ccc(CN2C(=O)c3cccc4cccc2c34)cc1	none
CCOC(=O)c1cc2sccc2n1CC(=O)O	none
O=C(NC1CCN(Cc2ccccc2)CC1)c1ccccc1OCc1ccccc1	KCNK3 block -10.4, Kir21 block -4.29 | KCNK3 inh conf 98.7 | KCNK3 uninduced inactive
CCCCc1nc(NCCNC(=O)c2ccccc2)c(C#N)c2c1CSC(C)(C)C2	KCNK3 block -10 | KCNK3 inh conf 136 | KCNK3 uninduced 0.11
COc1cccc(/C=N/Nc2ncnc(Cl)c2N)c1O	none
O=C(CSc1ccc(Cl)cc1)N1CCN(c2c(Cl)cccc2[N+](=O)[O-])CC1	KCNK3 block -9.87 | KCNK3 inh conf 117.3 | KCNK3 uninduced 0.144
COc1ccccc1NS(=O)(=O)c1cccc(NC(=O)c2sc3ccccc3c2Cl)c1	KCNK3 block -9.1 | KCNK3 inh conf 96 | KCNK3 uninduced inactive
